Source: ChEMBL document CHEMBL4513216, “Probing the Open Global Health Chemical Diversity Library for Multistage-Active Starting Points for Next-Generation Antimalarials” (ACS Infect Dis, 2020)

Test: Toxicity liver stage against HepG2, at 10uM
Type: cell-based
Parameters: test concentration 10 uM, cell line HepG2-A16-CD81EGFP
Conditions: human, HepG2-A16-CD81EGFP cells; read-out: INHIBITION
How it was run: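 Uninfected HepG2-A16-CD81EGFP cells, 3 × 10^3 per well, 1536-well, plated on prespotted compound at 10 μM final, parasite-free screening media added to match infected plates; puromycin 10 μM positive, DMSO 0.5% negative; run in parallel with 48 h PbLuc assay at 37 °C, 5% CO2; viability by CellTiter-Glo luminescence, normalized to controls.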

Row | Compound | cytotoxicity at 10 µM [%]
1 | CC(C)c1noc([C@@H]2Cc3[nH]cnc3CN2C(=O)Nc2ccccc2)n1 | 0.0515
2 | O=C1N[C@@H]2CCN(C(=O)N3CCOCC3)[C@@H]2C(=O)N1Cc1ccccc1 | -3.36
3 | CC(C)(C)n1ncc2c1NC(=O)CSC2c1ccc2c(c1)OCCO2 (centres undefined) | -1.74
4 | Cc1nn2cnnc2c(C)c1CCC(=O)Nc1nnc(C2CC2)s1 | -2.89
5 | CCc1cnc2c(c1Nc1cccc(OC)c1)c(=O)n(C)c(=O)n2C | 12.6
6 | O=C(C1CC1)N1CCN(c2ccc(-n3cncn3)nn2)CC1 | -4.83
7 | O=C(CC1CC1)N1CCC2(CC1)C(=O)NCCN2Cc1ccccc1 | -3.33
8 | O=C(NCc1ccccc1)N1C[C@H]2CCN[C@H]2C1 | -5.54
9 | O=C1COC2(CCN(C(=O)c3cnccn3)CC2)CN1CC1CC1 | -16
10 | Cc1nc(N2CCCC2)nc2c1CN(C(=O)c1ccco1)CC2 | 5.29
11 | CN(C)C(=O)c1nc2c(n1C)CCN(Cc1ccccc1)C2 | 7.83
12 | O=C([C@H]1CCCO1)N1Cc2nccn2CC(COc2cccnc2)C1 (some centres undefined) | 7.45
13 | Cc1nc([C@H]2C[C@H]3CN(C(=O)c4cc(C)c(C)s4)CC[C@@H]3O2)no1 | 0.732
14 | O=C1COC2(CCN(Cc3ccncc3)CC2)CN1CC1CC1 | -3.84
15 | CCOc1ccc(NC(=O)c2cc3c([nH]c2=O)CCC3)cc1 | 6.5
16 | Cc1cc2nc(SCC(=O)N3CCOCC3)n(CC(C)C)c(=O)c2[nH]1 | 1.36
17 | COCC1CC2(CCN(C(=O)c3cccn3C)CC2)CN1C(C)C (centres undefined) | -14.2
18 | Cc1cccc(COC[C@]23COC[C@H]2CN(C(=O)c2ccsc2)C3)n1 | -7.85
19 | CN1CCN(C(=O)[C@@H]2CCO[C@@H]3CCN(c4ncccn4)C[C@@H]32)CC1 | -4.96
20 | Cc1cc(C(=O)NCC2COCc3c(C)nnn3C2)no1 (centres undefined) | -7.32
21 | O=C(N[C@@H]1CN(Cc2cccs2)[C@@H]2CCCO[C@@H]21)C1CC1 | 3.63
22 | O=C1CCC(c2nc(C3CCN(C(=O)Cc4cccs4)CC3)no2)N1 (centres undefined) | -2.83

Row | Compound | cytotoxicity at 10 µM [%]
23 | Cc1ncsc1C(=O)N1CCC(O)(Cn2c(C)cc3ccncc32)CC1 | 9.59
24 | COC1CCCOC12CCN(C(=O)c1ccc3[nH]nnc3c1)CC2 (centres undefined) | -3.97
25 | COc1ccc2c(c1)NC(C1CCN(C(=O)C3CC3)CC1)NS2(=O)=O (centres undefined) | 0.0454
26 | CCCC(=O)N1CCC(Cc2ccccc2-c2ccccc2)(C(N)=O)C1 (centres undefined) | -23.6
27 | CC(=O)c1ccc(-c2cc(C(F)(F)F)cc(N(C)C)n2)cc1 | 4.02
28 | Cc1cc(NC(=O)c2ccc(C)c(F)c2)[nH]n1 | -42.1
29 | CC1CS(=O)(=O)CCN1Cc1ccccc1N(C)C (centres undefined) | 5.29
30 | CCc1nsc(N2CCn3c(nnc3-c3ccccc3)C2)n1 | 3.67
31 | O=C(c1cccnc1N1CCCC1)N1CCOC(c2ccccc2)C1 (centres undefined) | 3.13
32 | COc1ccccc1CC(NC(=O)N1CCC[C@@H]1CO)C(C)C (some centres undefined) | 3.34
33 | CC(NC(N)=O)C(=O)NCc1ccc(Br)c(F)c1 (centres undefined) | 7.97
34 | c1csc(-c2noc(C3CCCOC3)n2)c1 (centres undefined) | 7.39
35 | O=C(Nc1cnn(Cc2ccc(Cl)cc2)c1)N1CCCC1CO (centres undefined) | -1.13
36 | Cc1ccccc1C(NC(=O)NCC1(CO)CC1)C1CC1 (centres undefined) | -7.16
37 | COCC(=O)N1CCN(c2ccc(C(=O)OC)cc2)CC1C (centres undefined) | -14.2
38 | O=C(Nc1ccc(CN2CCOCC2)cc1)c1nccn2ccnc12 | -8.3
39 | CC(C)=CCS(=O)(=O)Cc1ccn(-c2cccc(F)c2)n1 | 6.37
40 | COc1cc(Cl)c(C)cc1NC(=O)CCNc1ccc(C#N)cn1 | 0.423
41 | CCCNC(=O)CC1OCCc2ccsc21 (centres undefined) | -1.5
42 | COc1cccc(CCC(=O)N2CCN(Cc3noc(C)n3)CC2)c1 | 3.09
43 | CCC(C)Sc1nncn1-c1ccc(OC)nc1 (centres undefined) | -1.35
44 | Cc1cc2n(n1)CC(CNC1CCN(C3CC3)CC1)CN2 (centres undefined) | 4.16

Row | Compound | cytotoxicity at 10 µM [%]
45 | CCc1noc(CN2CCC(NC(=O)c3ccc(C)s3)CC2)n1 | -5.04
46 | COC(=O)c1cc(OC)c(OC)cc1NCc1c(C)noc1C | 4
47 | CS(=O)(=O)NCC1CCCN(C(=O)Nc2cccc3ccccc23)C1 (centres undefined) | -139
48 | CN1CCCN(c2nc(C3CC3)ns2)CC1 | -3.23
49 | COc1ccsc1C(=O)Nc1cc(CN2CCOCC2)ccc1C | -0.0813
50 | O=C1CCc2cc(OCCN3CCc4cncnc4C3)ccc2N1 | -7.2
51 | CCC1CN(c2cnn(C)c(=O)c2Br)CCO1 (centres undefined) | -5.09
52 | O=C(Cc1csc(N2CCNC2=O)n1)NCC1(c2ccccc2)CC1 | -123
53 | CCOc1ccc(NC2CCN(C)C2=O)cn1 (centres undefined) | -3.7
54 | CC(C)(CNc1cn[nH]c(=O)c1Cl)c1ccc2c(c1)OCO2 | 6.67
55 | Cc1ccc(-c2n[nH]cc2CNCC2CCS(=O)(=O)C2)o1 (centres undefined) | 12.4
56 | COc1c(NC(=O)C(C)CCOc2ccccc2)c(C)nn1C (centres undefined) | 8.96
57 | O=C(CNC(=O)C1CC1)NCC(F)(F)F | -5.82
58 | CN(C)C(=O)Cn1ccc2cc(NC(=O)N3CCOCC3)ccc21 | 6.35
59 | Cc1ccc(CC(=O)N2CCN(C(C)c3ccccc3F)CC2)cn1 (centres undefined) | -9.75
60 | COc1ccc(-c2nnc(SCC(=O)NCC(C)C)[nH]2)c(OC)c1 | -6.73
61 | CCc1nnc2n1CCN(C(=O)c1ccc3nc(C)c(C)nc3c1)C2 | -10.9
62 | Cc1nn(CC(=O)N2CCCCC2Cn2cccn2)c(C)c1Cl (centres undefined) | 2.35
63 | Cc1ccoc1C(=O)N1C[C@H](OCC2CC2)[C@H]2OCCC[C@H]21 | 2.89
64 | CC(C)Cc1nc(CN(C)c2cc(C(C)C)nc3ccnn23)no1 | 3.61
65 | Cc1ccccc1CN1C[C@@H](CN(C)CCO)[C@@H](CO)C1 | -1.03
66 | Cc1cccn2c(CC(=O)N3CCC(Oc4ncccn4)CC3)cnc12 | 6.78

Row | Compound | cytotoxicity at 10 µM [%]
67 | COC[C@]1(O)CCN(c2cc(OC)ncn2)CC1(C)C | 5.66
68 | COCCN1CCCC2(CCN(c3nc(C)nc4c3CCC4)C2)C1=O (centres undefined) | -11.4
69 | Cc1ccc2[nH]c(CN(C)Cc3n[nH]c4c3CCC4)nc2c1 | 4.85
70 | CC(=O)NCC(=O)N1CCCC(C(=O)c2ccc(C(C)(C)C)cc2)C1 (centres undefined) | 5.78
71 | Nc1cc(C(=O)N2CCC3(CC2)Nc2ccccc2NC3=O)ccn1 | 6.13
72 | O=S(=O)(c1ccc(-c2cnco2)cc1)N1CCCC(O)(CO)CC1 (centres undefined) | 1.72
73 | Cc1nc(NCC(O)CN2CCCCCC2)c2c(C)nn(C)c2n1 (centres undefined) | -2.86
74 | CC(C)(O)CCc1cccc(C(=O)N[C@@H](CO)C(N)=O)c1 | 4.76
75 | CCOc1ccccc1-n1c(C2CC(=O)N(C)C2)n[nH]c1=O (centres undefined) | 2.48
76 | COc1cccc(-c2noc(-c3ccc(NCC4CC4)nc3)n2)c1OC | 6.65
77 | CCCC1(CO)CCCN(c2ncccc2F)C1 (centres undefined) | -6.83
78 | CC(C)N1CCCC2(CCN(C(=O)CCCn3cncn3)C2)C1=O (centres undefined) | -11.1
79 | O=C(Cc1cccc(F)c1)NCCCNC(=O)c1cccc(O)c1 | 1.06
80 | CC(C)Cc1cc(NC(=O)c2cc(Cl)c[nH]2)n(C)n1 | -7.94
81 | O=C(Nc1cc(C(F)(F)F)c[nH]c1=O)N1CCOCC1 | -3.03
82 | Cc1ccc(-c2nnc(CN3CCCCC3Cn3cncn3)o2)cc1 (centres undefined) | 3.84
83 | Cc1ccc(C(C)N(C)Cc2nc3c(cnn3C)c(=O)[nH]2)s1 (centres undefined) | -4.31
84 | CC(NC(=O)CCC(=O)c1cccs1)c1nnc2n1CCC2 (centres undefined) | -15.1
85 | CC(C)c1ccc(OCC(=O)NS(=O)(=O)c2cccnc2)cc1 | -5.19
86 | CC(C)c1noc(CCCC(=O)NC(C)c2ccccn2)n1 (centres undefined) | -4.36
87 | Cn1ncc2c(=O)[nH]c(CN3CCCC3c3cccc(F)c3)nc21 (centres undefined) | -9.14
88 | Cn1ccnc1CNCC1CCCN1c1cccnn1 (centres undefined) | -11.3

Row | Compound | cytotoxicity at 10 µM [%]
89 | Cc1ccc(NC2CCN(C(=O)COc3ccccc3)CC2)nn1 | -3.25
90 | O=C(c1cnc(-c2ccccn2)s1)N1CCCC(n2cccn2)C1 (centres undefined) | -11.9
91 | CCN(Cc1nc2c(cnn2C)c(=O)[nH]1)Cc1ccccc1Cl | -22.7
92 | CSC(C)C(=O)NCc1ccc(-n2cncn2)nc1 (centres undefined) | 3.28
93 | COc1ccc(-c2cc(C3CCNCC3)nc(C)n2)cc1 | 10.2
94 | COc1ccc(CNCC(C)Oc2ccccn2)cc1 (centres undefined) | -2.7
95 | CN(C)[C@@H]1CCN(c2ncccn2)[C@H]1Cc1cccnc1 | -3.9
96 | O=C(CN1CC(c2nc(-c3ccco3)no2)C1)NCc1ccc(F)cc1 | -5.07
97 | O=S(=O)(C1CC1)N1CCO[C@H]2[C@@H](Oc3ncccc3F)CC[C@@H]21 | 1.67
98 | CCn1cc2c(n1)CN(C(=O)c1ccncc1)CC2COCC1CC1 (centres undefined) | -2.37
99 | NC(=O)c1ccc(CNC2CC2)cc1 | 8.57
100 | Cc1ccc(C(=O)N2Cc3c(CN4CCCCC4)nn(C)c3C2)cc1F | -4.15
101 | CN1CCN(C(=O)[C@H]2C[C@@H]3CCN(c4ncc(F)cn4)C[C@@H]3O2)CC1 | -6.69
102 | Cc1nnc([C@@H]2CC[C@@H]3[C@@H](CCN3Cc3ccccn3)O2)o1 | 11.3
103 | O=C(C1CCCO1)N1CCc2ncnc(NC3CCC3)c2CC1 (centres undefined) | -5.16
104 | O=C(c1ccsc1)N1CCO[C@@H]2CN(Cc3ccccn3)CC[C@@H]2C1 | -123
105 | Cc1cc(C(=O)N2CCC3(CC2)CC(c2cccnc2)C(=O)N3)no1 (centres undefined) | -133
106 | COCC1CN(C(=O)c2ccco2)Cc2cn(C)nc21 (centres undefined) | 9.08
107 | Cc1ccc(CN2CCc3ncnc(C4CCOC4)c3CC2)s1 (centres undefined) | -0.827
108 | CCc1ccc(NC(=O)N2C[C@@H]3C[C@H](C(=O)NC(C)C)[C@H](C2)O3)cc1 | -1.67
109 | CCn1ncc(-c2nc3c[nH]n(CC)c-3n2)c1C | 2.13
